According to PubChem BioAssay:
The list shows a part of the results. The source made the active and inactive calls.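 Rule for the calls, unless noted: active = mean inhibition above about 50% in the one-dose retest (limit read from the data); inactive = the rest.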

Assays:
[1] = target: Sentrin-specific protease 8 (Homo sapiens) (UniProt Q96LD8); assay: human SENP8 peptidase blockers, hit retest – biochemical, luminescence, single concentration, confirmation (AID 488912;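 active = mean inhibition across replicates above about 50%, limit read from the data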); conditions: Recombinant SENP8, Z-RLRGG-aminoluciferin luminescence, 60 min; at 12.5 µM; stronger effect = higher value
[2] = target: Sentrin-specific protease 6 (Homo sapiens) (UniProt Q9GZR1); assay: inhibition of human SENP6 catalytic domain – biochemical, luminescence, single concentration, confirmation (AID 488915); conditions: recombinant SENP6, Z-RLRGG-aminoluciferin luminescence; at 12.5 µM; stronger effect = higher value
[3] = target: Sentrin-specific protease 7 (Homo sapiens) (UniProt Q9BQF6); assay: human SENP7 peptidase blockers, hit retest – biochemical, luminescence, single concentration, confirmation (AID 488917); conditions: recombinant SENP7, Z-RLRGG-aminoluciferin luminescence, 40 min; at 12.5 µM; stronger effect = higher value
Caspase-3 (Homo sapiens) = Caspase-3 (Homo sapiens) (UniProt P42574); assay: human caspase-3 activity blockade, out-of-family – biochemical, single concentration, selectivity assay for SENP inhibitor project, confirmation (AID 488918;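 active = mean inhibition above about 50%, limit read from the data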;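 note: plate controls were enzyme with DMSO for no effect and wells without caspase-3 for full effect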); conditions: purified caspase-3, Z-DEVD-aminoluciferin luminescence, 60 min; at 12.5 µM; stronger effect = higher value
[4] = Ultra-Glo luciferase signal interference – biochemical, single concentration, SENP8 reaction pre-completed, artefact control for SENP inhibitor project, confirmation (AID 488919;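 active = mean inhibition above about 50% when retested at one dose, limit read from the data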;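 note: plate controls were DMSO wells with completed reaction for no effect and substrate without enzyme for full effect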); conditions: Pre-incubated SENP8/Z-RLRGG-aminoluciferin, luciferase luminescence interference; at 12.5 µM; stronger effect = higher value
[5] = PERK-eIF2a-CHOP pathway stimulators, retested – cell-based, CHO-CHOP luciferase reporter, single concentration, confirmation (AID 463112; in the data active = activation above about 33%;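 note: 0% = DMSO wells and 100% = tunicamycin 10 µg/mL wells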); conditions: CHO-CHOP cells, CHOP-luciferase reporter luminescence; at 10 µM; stronger effect = higher value; percent of tunicamycin response, DMSO as zero
Procedure, shortened: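 Test system – CHO cells stably carrying a CHOP-driven luciferase reporter · Schedule – 6 h compound exposure at 37 °C after overnight seeding · Signal – Steady-Glo luciferase luminescence · Benchmarks – tunicamycin (high) and DMSO (low) controls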

[6] = HIF-2a driven luciferase blockers, single dose – luminescence, 786-0 RCC cells, confirmation (AID 651580;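 active = mean inhibition across four replicates of at least 40 percent at the single tested concentration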); conditions: HIF-2a luciferase reporter luminescence, overnight, at 18.8 µM, stronger effect = higher value
[7] = HIF-1a luciferase reporter signal reduction – MiaPaCa-2 cells, single concentration, counter-screen for HIF-2a inhibitor project, confirmation (AID 651589;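 active = mean inhibition of the reporter signal across four replicates at the single tested dose of 50% or more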); conditions: MiaPaCa-2 HIF-1a luciferase reporter, desferoxamine, overnight; at 18.8 µM; stronger effect = higher value
[8] = target: Tumor necrosis factor receptor superfamily member 10B (Homo sapiens) (UniProt O14763); assay: viability loss of caspase-8 NB7 cells with TRAIL – with/without TRAIL, luminescence panel, confirmation (AID 651596; in the data active = activity above about 50%); conditions: NB7 neuroblastoma + caspase-8, TRAIL sensitization, NB7 Caspase-8, with TRAIL, mean of runs, at 10 µM, stronger effect = higher value
[9] = as above; conditions: NB7 neuroblastoma + caspase-8, without TRAIL, NB7 Caspase-8, without TRAIL, mean of runs, at 10 µM

Chain of Sentrin-specific protease 7 (Homo sapiens) (Q9BQF6 706-1050 limits assumed): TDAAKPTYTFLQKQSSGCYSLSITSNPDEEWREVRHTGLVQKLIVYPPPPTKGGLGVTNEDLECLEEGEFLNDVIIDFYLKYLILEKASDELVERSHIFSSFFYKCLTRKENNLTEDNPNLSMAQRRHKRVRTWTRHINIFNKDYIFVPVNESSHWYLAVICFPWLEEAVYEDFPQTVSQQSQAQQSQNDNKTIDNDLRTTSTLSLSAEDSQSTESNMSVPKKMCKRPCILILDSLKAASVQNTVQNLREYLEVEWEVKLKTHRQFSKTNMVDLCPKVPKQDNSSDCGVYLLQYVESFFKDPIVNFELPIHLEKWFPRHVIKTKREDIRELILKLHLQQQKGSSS
Chain of Caspase-3 (Homo sapiens) (P42574 28-227 limits assumed): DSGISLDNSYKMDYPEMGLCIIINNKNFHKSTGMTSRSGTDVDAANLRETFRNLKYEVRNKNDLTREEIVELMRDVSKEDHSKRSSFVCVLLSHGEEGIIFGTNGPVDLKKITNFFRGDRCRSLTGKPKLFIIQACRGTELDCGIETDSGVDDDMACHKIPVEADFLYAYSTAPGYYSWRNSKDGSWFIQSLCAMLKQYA
Chain of Sentrin-specific protease 6 (Homo sapiens) (Q9GZR1 628-1112 limits assumed): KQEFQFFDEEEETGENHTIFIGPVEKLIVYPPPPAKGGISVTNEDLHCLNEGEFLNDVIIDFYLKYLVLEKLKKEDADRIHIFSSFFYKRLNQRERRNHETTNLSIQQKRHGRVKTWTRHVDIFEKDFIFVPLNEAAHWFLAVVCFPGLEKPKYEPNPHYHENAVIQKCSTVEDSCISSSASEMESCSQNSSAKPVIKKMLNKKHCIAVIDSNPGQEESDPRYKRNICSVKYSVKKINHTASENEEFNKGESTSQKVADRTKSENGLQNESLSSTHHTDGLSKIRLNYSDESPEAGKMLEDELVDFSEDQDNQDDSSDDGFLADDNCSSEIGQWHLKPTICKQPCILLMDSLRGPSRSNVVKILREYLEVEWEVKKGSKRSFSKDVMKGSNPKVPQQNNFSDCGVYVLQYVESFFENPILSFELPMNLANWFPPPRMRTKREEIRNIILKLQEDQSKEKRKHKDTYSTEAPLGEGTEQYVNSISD
Chain of Sentrin-specific protease 8 (Homo sapiens) (Q96LD8 whole entry, looked up, the tested form may be a part): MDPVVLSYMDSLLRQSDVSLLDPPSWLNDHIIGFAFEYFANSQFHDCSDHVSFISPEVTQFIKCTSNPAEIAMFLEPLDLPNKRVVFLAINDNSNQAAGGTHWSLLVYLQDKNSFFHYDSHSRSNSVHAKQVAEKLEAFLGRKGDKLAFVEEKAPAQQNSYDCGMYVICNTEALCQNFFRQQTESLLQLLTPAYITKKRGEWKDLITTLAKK
Chain of Tumor necrosis factor receptor superfamily member 10B (Homo sapiens) (O14763 whole entry, looked up): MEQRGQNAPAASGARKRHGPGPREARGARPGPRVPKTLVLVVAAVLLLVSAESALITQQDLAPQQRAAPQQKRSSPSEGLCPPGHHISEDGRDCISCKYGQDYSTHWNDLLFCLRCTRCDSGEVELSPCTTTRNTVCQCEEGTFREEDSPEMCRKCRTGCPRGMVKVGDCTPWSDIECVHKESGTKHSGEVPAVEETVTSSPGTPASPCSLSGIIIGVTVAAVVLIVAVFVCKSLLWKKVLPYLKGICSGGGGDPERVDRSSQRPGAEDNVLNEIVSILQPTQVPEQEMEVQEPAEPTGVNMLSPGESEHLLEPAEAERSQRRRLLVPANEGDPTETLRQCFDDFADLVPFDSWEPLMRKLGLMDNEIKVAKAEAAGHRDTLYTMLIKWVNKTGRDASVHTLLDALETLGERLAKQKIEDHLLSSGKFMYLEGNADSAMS

O=c1c(-c2cccc(Cl)c2)c[nH]n1-c1ccccc1
active: inhibition [1] 63.9% | inhibition [2] 61.4% | inhibition [3] 80.8% | inhibition (Caspase-3 (Homo sapiens)) 76.2% | inhibition [4] 63.8%

COc1ccccc1C(=O)Nc1ccc(NC(=O)c2ccco2)c(C)c1
inactive: inhibition [1] 45.3% | inhibition [2] 47.1%
active: inhibition [3] 81.2% | inhibition (Caspase-3 (Homo sapiens)) 82.5% | inhibition [4] 58.6%

O=C(Nc1cccc([N+](=O)[O-])c1)c1ccc2c(c1)OCO2
active: inhibition [3] 88% | inhibition (Caspase-3 (Homo sapiens)) 65.1%
inactive: inhibition [1] 29.3% | inhibition [2] 38.2% | inhibition [4] 9.5%

CC1=CC(C)(C)Nc2ccc(OC(=O)CN3C(=O)C4CCCCC4C3=O)cc21 (centres undefined)
active: activation [5] 68% | inhibition [6] 86.9% | inhibition [7] 86.2%

COc1ccc(C(=O)Nc2ccc3c(c2)OCO3)cc1OC
inactive: inhibition [1] 8.9%
active: inhibition [2] 77.3% | inhibition [3] 93.5% | inhibition (Caspase-3 (Homo sapiens)) 91.3% | inhibition [4] 77.4%

COCCN(CCOC)c1nc(N)c2c(N)nc3c(c2c1C#N)CC(=O)N3Cc1ccc(Cl)cc1
inactive: inhibition [1] -5.5% | inhibition [2] -0.6% | inhibition [3] 5.3% | inhibition (Caspase-3 (Homo sapiens)) 3.6% | inhibition [4] -3.7%

Cc1cc(C)nc(S/C=C/C(=O)c2ccccc2)n1
active: activation [5] 83.4% | inhibition [6] 58.6% | inhibition [7] 98.9%

CC1=NN(C(N)=S)C(=O)C1N=Nc1cc(Cl)ccc1Cl (centres undefined)
inactive: inhibition [1] -5.4% | inhibition [2] -1.7% | inhibition [3] 1.9% | inhibition (Caspase-3 (Homo sapiens)) -1.2% | inhibition [4] 1.2%

Cc1cccc(OC(=O)c2sc3ncn(C)c(=O)c3c2C)c1
inactive: inhibition [1] 1.1% | inhibition [2] 0.1% | inhibition [3] 17.1% | inhibition (Caspase-3 (Homo sapiens)) 14.4% | inhibition [4] -2.4%

COc1ccccc1OCc1nc2ccccc2s1
active: inhibition [1] 96.7% | inhibition [2] 97.3% | inhibition [3] 102% | inhibition (Caspase-3 (Homo sapiens)) 96% | inhibition [4] 95.3%

Cc1cccc(/C=N/NC(=O)CNc2cccc3ccccc23)n1
inactive: inhibition [1] 13.1% | inhibition [2] 12.9% | inhibition [3] 3.9% | inhibition (Caspase-3 (Homo sapiens)) -0.3% | inhibition [4] 1.6%

Cc1cccc(-n2ncc(Cl)c(Cl)c2=O)c1
active: inhibition [7] 101%
inactive: activation [5] 29.5% | inhibition [6] 26.4%
99.6%: activity [8]
99.7%: activity [9]

Cc1cc(C(=O)N/N=C/c2ccc(N3CCOCC3)cc2)c(C)o1
active: inhibition [1] 86.9% | inhibition [2] 86.6% | inhibition [3] 98.6% | inhibition (Caspase-3 (Homo sapiens)) 95.4%
inactive: inhibition [4] 49.9%

CCOC(=O)c1c(NC(=O)CCl)sc(C(=O)N(CC)CC)c1C
inactive: activation [5] 27%
95.3%: activity [8]
93.8%: activity [9]

CCc1ccc(C(=O)COC(=O)c2ccco2)cc1
active: inhibition [1] 62.7% | inhibition [2] 62% | inhibition [3] 83.3% | inhibition (Caspase-3 (Homo sapiens)) 74.5% | inhibition [4] 68%

COc1cccc(-c2nc3cc(C)ccc3o2)c1
active: inhibition [1] 96.1% | inhibition [2] 99.2% | inhibition [3] 102% | inhibition (Caspase-3 (Homo sapiens)) 96.9% | inhibition [4] 94.2%

Cn1cccc1C(=O)OCC(=O)c1ccc(Br)s1
active: inhibition [1] 78.3% | inhibition [2] 78.3% | inhibition [3] 95.5% | inhibition (Caspase-3 (Homo sapiens)) 77.3% | inhibition [4] 54.7%

Cc1nn2cc(-c3ccc(Cl)cc3)cnc2c1Br
inactive: inhibition [1] 17.8% | inhibition [2] 15.7% | inhibition [3] 30.8% | inhibition (Caspase-3 (Homo sapiens)) 28.5% | inhibition [4] 9%

Cc1ccnc(NC(=O)c2ccoc2C)c1
active: inhibition [1] 85.8% | inhibition [2] 88.9% | inhibition [3] 97.1% | inhibition (Caspase-3 (Homo sapiens)) 95.6% | inhibition [4] 80.1%
